Bioassay records (PubChem)
Hits are enriched below; roughly 2.2% of the tested compounds scored in any of these assays.
GPR7 antag: GPR7 receptor antagonists, primary screen, cell-based, fluorescence, single concentration | Neuropeptides B/W receptor type 1 (Homo sapiens), P48145 | inhibition, % at 4.4 µM | GPR7-expressing cells, fluorescence antagonist assay | 1.1% of 290,000 active; in the data active = inhibition above about 16%, passing the limit was not always enough;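 note: cells stimulated with the agonist NPW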
DAGLB inhibitor: DAGLB lipase inhibitors, primary screen, biochemical, fluorescence, HTS. inhibition, % at 5.17 µM. HEK293T DAGLB membrane lysate, EnzChek fluorogenic substrate. 0.059% of 340,000 active. Diacylglycerol lipase-beta (Homo sapiens), Q8NCG7; in the data active = inhibition above about 34%
DNA FID counter: compounds displacing fluorescent DNA intercalator, primary screen, artefact control for HCV NS3 helicase inhibitor project, biochemical, FID fluorescence | 0.17% of 290,000 active | inhibition, % at 7.9 µM | DNA fluorescent intercalator displacement; in the data active = inhibition above about 37%;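 note: higher means more ethidium bromide displaced from hairpin DNA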
HCV core dimer: inhibitors of HCV core protein dimerization, primary screen, biochemical, TR-FRET, high-throughput; TR-FRET GST/Flag-core106 dimerization, 1536-well; inhibition, % at 5 µM; 0.33% of 300,000 active; AID 1899, 2009;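 active = inhibition above the mean of all tested compounds plus 3 SD, set per screening campaign, cut at about 45% in these data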
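Test system: GST/Flag-tagged HCV core106 proteins; Medium: KF-containing HEPES buffer, pH 7.45, DTT, CHAPS, BSA; Times: compound-protein-antibody incubation 4 h at 22.5 °C; Detection: TR-FRET 671 and 617 nm emission; Benchmarks: wells lacking GST-core106 and wells with excess unlabelled core106.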
HCV NS3 hel inh: inhibitors of HCV NS3 helicase, primary screen, biochemical, Cy5 molecular beacon fluorescence | Hepatitis C virus NS3 helicase | NS3 helicase DNA unwinding | inhibition, % at 10.9 µM | 0.56% of 290,000 active | AID 1800, 2009;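 active = inhibition above the mean of all tested compounds plus 3 SD, set per campaign, cut at about 35% in these data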
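System: HCV NS3 helicase fragment; control set: DMSO and thioflavine S; technique: Cy5 fluorescence at 0 and 60 min, beacon hairpin quenching; reagent: beacon DNA duplex substrate plus ATP; replicates: singlicate; schedule: 1 h reaction at 25 °C, ATP-initiated; medium: MOPS buffer pH 6.5 with MgCl2, DTT, Tween20, BSA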
GRK2 aptamer HTS: compounds blocking aptamer binding on GRK2 – biochemical, human GRK2, bead flow cytometry, HTS, primary screen; 0.59% of 330,000 active; inhibition of aptamer binding, % at 10 µM; Beta-adrenergic receptor kinase 1 (Homo sapiens), P25098; FAM-aptamer displacement from GRK2;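 active = inhibition of aptamer binding above 40%, roughly 3 SD of noise, on plates passing a quality check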;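 note: median bead fluorescence of bound FAM aptamer so fluorescent compounds give negative values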
Target sequence (P25098 whole entry, looked up): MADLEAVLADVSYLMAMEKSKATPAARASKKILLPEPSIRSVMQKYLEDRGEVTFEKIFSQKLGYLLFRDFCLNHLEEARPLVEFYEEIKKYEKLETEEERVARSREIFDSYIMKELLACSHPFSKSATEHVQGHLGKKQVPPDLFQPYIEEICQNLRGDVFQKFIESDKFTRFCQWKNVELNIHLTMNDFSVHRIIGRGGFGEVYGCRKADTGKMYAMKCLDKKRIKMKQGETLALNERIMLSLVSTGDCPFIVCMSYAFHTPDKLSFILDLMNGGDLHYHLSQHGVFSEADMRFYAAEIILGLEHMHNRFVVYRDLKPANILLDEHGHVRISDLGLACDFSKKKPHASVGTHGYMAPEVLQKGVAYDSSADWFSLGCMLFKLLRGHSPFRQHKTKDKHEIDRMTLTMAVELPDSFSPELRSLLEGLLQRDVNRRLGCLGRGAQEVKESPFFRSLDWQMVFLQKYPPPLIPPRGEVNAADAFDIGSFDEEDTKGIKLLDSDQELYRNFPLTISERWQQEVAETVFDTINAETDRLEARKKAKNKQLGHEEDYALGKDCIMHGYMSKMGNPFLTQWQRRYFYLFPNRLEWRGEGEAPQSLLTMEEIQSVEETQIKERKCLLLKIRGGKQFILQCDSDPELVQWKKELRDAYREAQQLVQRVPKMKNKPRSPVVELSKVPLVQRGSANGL
GPR7 antag conf: GPR7 receptor antagonists, confirmation, cell-based, fluorescence, single concentration; shares compounds with GPR7 antag; GPR7-expressing cells, calcium fluorescence antagonist mode; inhibition, % at 4.4 µM; 52% of 2,400 active; AID 1952, 2009; in the data active = inhibition above about 24%;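 note: stimulated with the GPR7 agonist NPW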
MCHR1 antag: MCHR1 antagonists in cells, counter-screen for GPR7 antagonist project, cell-based, fluorescence, human | MCHR1-expressing cells, fluorescence antagonist assay | 62% of 2,400 active | inhibition, % at 4.4 µM | shares compounds with GPR7 antag; in the data active = inhibition above about 22%
Each line names hits and unclear results; the compound was inactive in the other large screens (follow-up assays come after a bar, where shown).

Cc1cc(F)ccc1S(=O)(=O)N1CCCOC1CNC(=O)C(=O)NCCc1ccco1 (centres undefined)	none (no result: GPR7 antag, DNA FID counter, HCV core dimer, HCV NS3 hel inh, GRK2 aptamer HTS)
CC(C)CC(=O)N1CCN(Cc2ccccc2Cl)CC1	none
COc1ccc(S(=O)(=O)N2CCC(C(=O)NCc3ccco3)CC2)cc1	GPR7 antag 80 | GPR7 antag conf 24 | MCHR1 antag inactive
COc1cc(OC)cc(-c2c(-c3cccs3)c3cc(-c4ccc5c(c4)OCCO5)ccc3n2C)c1	none (no result: GPR7 antag, DNA FID counter, HCV core dimer, HCV NS3 hel inh)
C/C(=N\Nc1ccc([N+](=O)[O-])cc1[N+](=O)[O-])C(C)(C)C(C(=O)O)C(=O)O	none
CN(C)c1ccc(C(=O)N/N=C/c2ccccn2)cc1	none
O=C1C=CC2(O[C@H](c3ccccc3)[C@@H](c3ccccc3)O2)[C@H](Sc2ccccc2O)C1	none (no result: GPR7 antag, DNA FID counter, HCV core dimer, HCV NS3 hel inh, GRK2 aptamer HTS)
COc1cc(/C=C2\SC(=S)N(C(Cc3ccccc3)C(=O)O)C2=O)ccc1O (centres undefined)	GPR7 antag 22.0 | GPR7 antag conf inactive | MCHR1 antag inactive
Cc1nc2ccc(C(=O)N3CCCC(CO)(Cc4ccc(F)cc4F)C3)cc2nc1C (centres undefined)	GPR7 antag 32 | GPR7 antag conf inactive | MCHR1 antag inactive
Cc1ccc(CN(C)C(=O)c2cccc(S(=O)(=O)N3CCc4ccccc4C3)c2)o1	none (no result: GPR7 antag, DNA FID counter, HCV core dimer, HCV NS3 hel inh)
COC(=O)c1ccc(NC(=O)Nc2cccc(F)c2)cc1	GPR7 antag 32 | GPR7 antag conf 54 | MCHR1 antag 65
CC(=O)Nc1ccc(/C=N/N2C(=O)NC(C)(c3ccc(OC(F)F)cc3)C2=O)cc1 (centres undefined)	GPR7 antag 39.0 | GPR7 antag conf 98.4 | MCHR1 antag 99.4
O=C(NNC1CC(=O)N(c2ccccc2)C1=O)c1ccco1 (centres undefined)	none
Cc1ccc([N+](=O)[O-])cc1NC(=O)Nc1cccc(F)c1	GPR7 antag 40 (no result: HCV core dimer, GRK2 aptamer HTS) | GPR7 antag conf 63 | MCHR1 antag 65
N#CC12C(=O)NC(=O)C1(C#N)C21CCCC1 (centres undefined)	none (no result: GPR7 antag, DNA FID counter, HCV core dimer, HCV NS3 hel inh, GRK2 aptamer HTS)
Cc1cc(/C=N/NC(=O)CC#N)c(C)n1-c1ccc([N+](=O)[O-])cc1	none
O=C(CSc1nccn1-c1ccccc1)Nc1ccc2c(c1)OCO2	GPR7 antag 28 | GPR7 antag conf 26 | MCHR1 antag 24
CN(C(=O)CCCN1C(=O)c2ccccc2C1=O)C1CCCCC1	none (no result: GPR7 antag, DNA FID counter, HCV core dimer, HCV NS3 hel inh)
O=C(Nc1ccc(OC(F)F)c(Cl)c1)Nc1ccc2c(c1)OCO2	GPR7 antag 26.5 | GPR7 antag conf inactive | MCHR1 antag 56.4
O=[N+]([O-])c1ccc2nc(-c3ccccc3[N+](=O)[O-])[nH]c2c1	GPR7 antag 25 | GPR7 antag conf inactive | MCHR1 antag inactive
CN1CCCC(CN2c3ccccc3Sc3ccccc32)C1 (centres undefined)	GPR7 antag 35 | GPR7 antag conf 51 | MCHR1 antag 34
O=C(c1ccc(Cl)c(S(=O)(=O)N2CCCCCC2)c1)N1CCCCC1	none (no result: GPR7 antag) | MCHR1 antag inactive
O=C(CSc1nnnn1-c1cccc2c1CCCC2)NC1CCCC1	GPR7 antag 33.7 | GPR7 antag conf inactive | MCHR1 antag 25.9
COCCn1c(SCC(=O)N(C)c2ccccc2)nc2c([nH]c3ccccc32)c1=O	GPR7 antag 30.6 | GPR7 antag conf inactive | MCHR1 antag inactive
COc1ccc(O)c(/C=N/NC(=S)Nc2cccc(S(=O)(=O)N(C)C)c2)c1	none
COc1ccc(C(=O)NC(=S)Nc2ccc(N3CCOCC3)cc2)cc1Cl	none
CCOc1cccc(CN2CCCC(C(=O)Nc3cccc(-n4cccn4)c3)C2)c1 (centres undefined)	none
COc1ccc2c(c1)C(=O)C(=O)N2CC1COc2ccccc2O1 (centres undefined)	GPR7 antag 31 | GPR7 antag conf inactive | MCHR1 antag 27
Fc1ccc(C2CCNCC2COc2ccc3c(c2)OCO3)cc1 (centres undefined)	GPR7 antag 28 (no result: GRK2 aptamer HTS) | GPR7 antag conf 36 | MCHR1 antag 28
CCSc1nsc(NC(=O)Nc2ccc(F)cc2F)n1	GPR7 antag 54 | GPR7 antag conf 52 | MCHR1 antag 55
O=C(O)c1ccc(-n2nc(C(F)(F)F)c3c2CCCC3)cc1	none
CC(=O)Nc1ccc(NC(=O)COC(=O)C2c3ccccc3Oc3ccccc32)cc1	GPR7 antag 23 (no result: HCV core dimer, GRK2 aptamer HTS) | GPR7 antag conf inactive | MCHR1 antag inactive
CCOC(=O)C1(Cc2cccc(Cl)c2)CCCN(C(=O)CCSC)C1 (centres undefined)	GPR7 antag 29 | GPR7 antag conf inactive | MCHR1 antag inactive
O=C(c1cc(F)ccc1F)C1CCCN(Cc2cccn2-c2ccccn2)C1 (centres undefined)	GPR7 antag 37 | GPR7 antag conf inactive | MCHR1 antag 24
O=C(Nc1ccc2c(c1)CCCN2C(=O)c1cccs1)c1c(F)cccc1Cl	GPR7 antag 25.9 | GPR7 antag conf inactive | MCHR1 antag 40.6
Cn1cc(CN2CCCC(C(=O)c3cc(F)ccc3F)C2)c2ccccc21 (centres undefined)	none
COC(CNC(=O)C(=O)Nc1cc2c3c(c1)CCN3C(=O)CC2)OC	none
O=C(c1ccc2c(c1)OCO2)N(CC1CCCO1)C1(C(=O)NC2CCCC2)CCCCC1 (centres undefined)	GPR7 antag 32 | GPR7 antag conf 31 | MCHR1 antag inactive
FC(F)(F)c1cccc(OCCN2CCN(Cc3ccccc3)CC2)c1	none
CCCCc1noc2c1/C(=N\O)CC(c1ccccc1)C2 (centres undefined)	GPR7 antag 41 | GPR7 antag conf 36 | MCHR1 antag 23
C[C@@H]1CN([C@@H](C)CO)C(=O)CCCn2cc(nn2)CO[C@H]1CN(C)S(=O)(=O)c1ccc2c(c1)OCCCO2	none (no result: GPR7 antag, DNA FID counter, HCV core dimer, HCV NS3 hel inh, GRK2 aptamer HTS)
Cc1nc(NC(C)c2ccccc2)c2c3c(sc2n1)CCC3 (centres undefined)	GPR7 antag 27 | GPR7 antag conf 28 | MCHR1 antag 29
Cc1nc2sccc2c(=O)n1-c1cccc(Cl)c1	none
